Results as given in ChEMBL document CHEMBL5705890, “Antitumor activity of an allosteric inhibitor of centromere-associated protein-E” (Proc Natl Acad Sci U S A, 2010).

Assays:
[1] = system: Detroit 562; assay: Anticancer activity against human Detroit 562 cells assessed as cell growth inhibition measured after 72 hrs by DAPI staining based analysis; assay type: functional
Outline: (§1)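 Cells seeded, DAPI-stained DNA content of fixed cells read by imaging 24 h after seeding (T0), and again after a further 72 h exposure to a range of drug concentrations (T72). T72 values were normalized to T0. Curve fits gave the concentration producing 50% growth inhibition relative to T0 and Ymax (GI50).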

[2] = system: SNU-398; assay: Anticancer activity against human SNU-398 cells assessed as cell doubling measured for 72 hrs by DAPI staining based analysis; assay type: functional
[3] = system: KM12; assay: Anticancer activity against human KM12 cells assessed as cell growth inhibition measured after 72 hrs by DAPI staining based analysis; assay type: functional
[4] = system: SW684; assay: Anticancer activity against human SW684 cells assessed as cell doubling measured for 72 hrs by DAPI staining based analysis; assay type: functional
[5] = system: EKVX; assay: Anticancer activity against human EKVX cells assessed as cell growth inhibition measured after 72 hrs by DAPI staining based analysis; assay type: functional; outline: as §1
[6] = system: SNU-387; assay: Anticancer activity against human SNU-387 cells assessed as cell doubling measured for 72 hrs by DAPI staining based analysis; assay type: functional
[7] = system: NCI-H23; assay: Anticancer activity against human NCI-H23 cells assessed as cell growth inhibition measured after 72 hrs by DAPI staining based analysis; assay type: functional
[8] = system: LNCaP; assay: Anticancer activity against human LNCaP cells assessed as cell growth inhibition measured after 72 hrs by DAPI staining based analysis; assay type: functional
[9] = system: HCT-116; assay: Anticancer activity against human HCT-116 cells assessed as cell doubling measured for 72 hrs by DAPI staining based analysis; assay type: functional
[10] = system: SF-539; assay: Anticancer activity against human SF-539 cells assessed as cell growth inhibition measured after 72 hrs by DAPI staining based analysis; assay type: functional
[11] = system: SCC-25; assay: Anticancer activity against human SCC-25 cells assessed as cell doubling measured for 72 hrs by DAPI staining based analysis; assay type: functional
[12] = system: MES-SA; assay: Anticancer activity against human MES-SA cells assessed as cell doubling measured for 72 hrs by DAPI staining based analysis; assay type: functional
[13] = system: PC-3; assay: Anticancer activity against human PC-3 cells assessed as cell growth inhibition measured after 72 hrs by DAPI staining based analysis; assay type: functional
[14] = system: SK-UT-1; assay: Anticancer activity against human SK-UT-1 cells assessed as cell growth inhibition measured after 72 hrs by DAPI staining based analysis; assay type: functional
[15] = system: SK-OV-3; assay: Antitumor activity against human SK-OV-3 cells in xenograft model assessed as tumor growth delay at 62.5 mg/kg relative to control; assay type: functional
[16] = system: BT-474; assay: Anticancer activity against human BT-474 cells assessed as cell doubling measured for 72 hrs by DAPI staining based analysis; assay type: functional
[17] = system: Caov-3 cell line; assay: Anticancer activity against human Caov-3 cells assessed as cell growth inhibition measured after 72 hrs by DAPI staining based analysis; assay type: functional; outline: as §1
[18] = system: BT-474; assay: Anticancer activity against human BT-474 cells assessed as cell growth inhibition measured after 72 hrs by DAPI staining based analysis; assay type: functional
Outline: (§2)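 Cells were seeded, and DNA content at 24 h after seeding (T0) was read by imaging of fixed, DAPI-stained cells. Cells were then exposed to a range of drug concentrations for a further 72 h (T72) and DNA content was read again. T72 values were normalized to T0, and GI50 was taken from curve fits as the concentration giving 50% growth inhibition relative to T0 and Ymax.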

[19] = system: MCF-10A; assay: Anticancer activity against human MCF-10A cells assessed as cell doubling measured for 72 hrs by DAPI staining based analysis; assay type: functional
[20] = system: NCI-H146; assay: Anticancer activity against human NCI-H146 cells assessed as cell growth inhibition measured after 72 hrs by DAPI staining based analysis; assay type: functional
[21] = system: BeWo; assay: Anticancer activity against human BeWo cells assessed as cell growth inhibition measured after 72 hrs by DAPI staining based analysis; assay type: functional; outline: as §2
[22] = system: SiHa; assay: Anticancer activity against human SiHa cells assessed as cell doubling measured for 72 hrs by DAPI staining based analysis; assay type: functional
[23] = system: 647-V; assay: Anticancer activity against human 647-V cells assessed as cell doubling measured for 72 hrs by DAPI staining based analysis; assay type: functional
[24] = system: NCI-H1299; assay: Antitumor activity against human NCI-H1299 cells in xenograft model assessed as difference between median time to endpoint time of treated versus control group at 125 mg/kg; assay type: functional
[25] = system: Malme-3M; assay: Anticancer activity against human Malme-3M cells assessed as cell doubling measured for 72 hrs by DAPI staining based analysis; assay type: functional
[26] = system: MES-SA; assay: Anticancer activity against human MES-SA cells assessed as cell growth inhibition measured after 72 hrs by DAPI staining based analysis; assay type: functional
[27] = system: UMUC3; assay: Anticancer activity against human UM-UC-3 cells assessed as cell doubling measured for 72 hrs by DAPI staining based analysis; assay type: functional
[28] = system: HOS; assay: Anticancer activity against human HOS cells assessed as cell growth inhibition measured after 72 hrs by DAPI staining based analysis; assay type: functional
[29] = system: SW 954; assay: Anticancer activity against human SW 954 cells assessed as cell doubling measured for 72 hrs by DAPI staining based analysis; assay type: functional
[30] = system: RPMI-6666; assay: Anticancer activity against human RPMI-6666 cells assessed as cell doubling measured for 72 hrs by DAPI staining based analysis; assay type: functional
[31] = system: NCI-H292; assay: Anticancer activity against human NCI-H292 cells assessed as cell doubling measured for 72 hrs by DAPI staining based analysis; assay type: functional
[32] = system: SW837; assay: Anticancer activity against human SW837 cells assessed as cell doubling measured for 72 hrs by DAPI staining based analysis; assay type: functional
[33] = Anticancer activity against human UM-SCC-12 cells assessed as cell growth inhibition measured after 72 hrs by DAPI staining based analysis; assay type: functional
[34] = Anticancer activity against human NL-SCLC3 cells assessed as cell doubling measured for 72 hrs by DAPI staining based analysis; assay type: functional
[35] = system: HN5; assay: Anticancer activity against human HN5 cells assessed as cell growth inhibition measured after 72 hrs by DAPI staining based analysis; assay type: functional
[36] = system: HCT-8; assay: Anticancer activity against human HCT-8 cells assessed as cell growth inhibition measured after 72 hrs by DAPI staining based analysis; assay type: functional
[37] = Anticancer activity against human MJ cells assessed as cell growth inhibition measured after 72 hrs by DAPI staining based analysis; assay type: functional
[38] = system: NCI-H1299; assay: Antitumor activity against human NCI-H1299 cells in xenograft model assessed as tumor growth delay at 125 mg/kg relative to control; assay type: functional
[39] = target: Centromere-associated protein E (Homo sapiens, UniProt Q02224, I182L/T183A); assay: Binding affinity to human CENP-E I182L/T183A mutant assessed as inhibition constant
Sequence of Centromere-associated protein E (Q02224 whole entry I182L/T183A): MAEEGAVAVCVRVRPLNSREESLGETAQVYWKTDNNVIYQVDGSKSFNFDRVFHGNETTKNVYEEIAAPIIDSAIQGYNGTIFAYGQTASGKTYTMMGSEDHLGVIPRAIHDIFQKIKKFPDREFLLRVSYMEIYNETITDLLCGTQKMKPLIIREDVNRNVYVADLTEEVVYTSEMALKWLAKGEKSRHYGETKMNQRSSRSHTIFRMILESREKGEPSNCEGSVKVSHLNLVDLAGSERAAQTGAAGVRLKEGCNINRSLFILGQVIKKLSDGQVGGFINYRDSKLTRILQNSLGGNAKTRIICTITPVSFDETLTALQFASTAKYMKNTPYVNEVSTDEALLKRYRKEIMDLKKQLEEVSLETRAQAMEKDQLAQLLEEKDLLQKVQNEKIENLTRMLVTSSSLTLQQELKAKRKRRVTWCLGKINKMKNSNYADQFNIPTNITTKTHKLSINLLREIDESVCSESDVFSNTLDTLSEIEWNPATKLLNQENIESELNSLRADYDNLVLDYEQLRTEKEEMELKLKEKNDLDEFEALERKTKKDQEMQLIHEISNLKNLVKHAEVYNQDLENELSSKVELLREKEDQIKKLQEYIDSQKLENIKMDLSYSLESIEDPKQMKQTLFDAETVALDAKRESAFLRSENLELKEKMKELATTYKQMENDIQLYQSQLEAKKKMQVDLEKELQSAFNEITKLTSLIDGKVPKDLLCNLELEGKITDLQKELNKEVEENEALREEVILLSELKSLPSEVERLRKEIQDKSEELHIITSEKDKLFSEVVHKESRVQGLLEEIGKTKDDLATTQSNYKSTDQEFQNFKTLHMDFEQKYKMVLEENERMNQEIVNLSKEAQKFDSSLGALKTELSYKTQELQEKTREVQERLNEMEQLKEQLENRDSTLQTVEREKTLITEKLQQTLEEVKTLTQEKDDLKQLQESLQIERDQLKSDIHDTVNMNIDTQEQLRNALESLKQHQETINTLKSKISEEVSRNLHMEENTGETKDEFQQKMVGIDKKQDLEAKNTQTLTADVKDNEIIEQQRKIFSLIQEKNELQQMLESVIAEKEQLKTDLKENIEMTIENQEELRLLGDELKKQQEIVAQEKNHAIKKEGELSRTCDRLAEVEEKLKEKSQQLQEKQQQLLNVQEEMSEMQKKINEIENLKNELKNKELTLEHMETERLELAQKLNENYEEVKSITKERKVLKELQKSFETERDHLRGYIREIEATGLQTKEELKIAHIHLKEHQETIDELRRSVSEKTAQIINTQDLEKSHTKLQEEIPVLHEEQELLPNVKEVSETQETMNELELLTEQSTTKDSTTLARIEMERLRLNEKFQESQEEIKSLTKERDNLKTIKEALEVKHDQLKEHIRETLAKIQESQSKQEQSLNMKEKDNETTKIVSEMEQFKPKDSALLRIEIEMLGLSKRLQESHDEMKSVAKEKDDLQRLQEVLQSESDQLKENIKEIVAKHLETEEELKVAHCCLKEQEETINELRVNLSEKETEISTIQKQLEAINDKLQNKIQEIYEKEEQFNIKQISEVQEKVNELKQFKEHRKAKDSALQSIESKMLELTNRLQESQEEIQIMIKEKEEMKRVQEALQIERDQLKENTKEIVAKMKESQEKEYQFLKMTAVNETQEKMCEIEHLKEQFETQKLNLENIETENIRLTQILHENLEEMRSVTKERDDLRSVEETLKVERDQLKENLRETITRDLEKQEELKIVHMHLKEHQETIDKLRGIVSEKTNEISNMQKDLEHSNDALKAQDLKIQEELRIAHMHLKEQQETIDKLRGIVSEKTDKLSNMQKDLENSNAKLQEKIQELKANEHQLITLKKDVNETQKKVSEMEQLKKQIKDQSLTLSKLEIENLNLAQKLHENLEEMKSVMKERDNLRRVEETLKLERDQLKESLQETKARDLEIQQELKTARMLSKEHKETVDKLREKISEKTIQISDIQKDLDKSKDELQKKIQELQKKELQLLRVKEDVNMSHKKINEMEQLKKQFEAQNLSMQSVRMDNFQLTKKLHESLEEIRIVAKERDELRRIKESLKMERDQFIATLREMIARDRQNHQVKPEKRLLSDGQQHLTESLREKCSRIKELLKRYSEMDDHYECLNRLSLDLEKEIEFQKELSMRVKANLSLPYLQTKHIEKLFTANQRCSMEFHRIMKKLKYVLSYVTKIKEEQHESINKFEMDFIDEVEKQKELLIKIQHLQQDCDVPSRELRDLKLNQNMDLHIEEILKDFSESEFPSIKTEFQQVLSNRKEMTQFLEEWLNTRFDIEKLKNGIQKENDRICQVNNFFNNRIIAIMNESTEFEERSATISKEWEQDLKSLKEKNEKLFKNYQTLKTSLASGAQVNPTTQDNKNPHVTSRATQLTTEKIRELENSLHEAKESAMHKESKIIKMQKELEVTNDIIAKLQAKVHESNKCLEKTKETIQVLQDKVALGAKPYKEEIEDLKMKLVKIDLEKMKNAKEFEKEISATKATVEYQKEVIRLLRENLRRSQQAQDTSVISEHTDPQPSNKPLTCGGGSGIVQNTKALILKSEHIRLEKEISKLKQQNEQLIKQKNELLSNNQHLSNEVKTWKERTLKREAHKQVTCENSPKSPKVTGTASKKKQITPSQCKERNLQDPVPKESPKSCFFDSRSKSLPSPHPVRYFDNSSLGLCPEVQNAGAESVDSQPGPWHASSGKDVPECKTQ

[40] = system: COLO 201; assay: Anticancer activity against human COLO201 cells assessed as cell growth inhibition measured after 72 hrs by DAPI staining based analysis; assay type: functional; outline: as §1
[41] = system: OVCAR-3; assay: Anticancer activity against human OVCAR-3 cells assessed as cell doubling measured for 72 hrs by DAPI staining based analysis; assay type: functional
[42] = system: LS-1034; assay: Anticancer activity against human LS1034 cells assessed as cell doubling measured for 72 hrs by DAPI staining based analysis; assay type: functional
[43] = system: UACC-62; assay: Anticancer activity against human UACC-62 cells assessed as cell growth inhibition measured after 72 hrs by DAPI staining based analysis; assay type: functional

GI50 [7]: 27 nM
GI50 [8]: 76 nM
GI50 [13]: 28 nM
GI50 [14]: 23 nM
GI50 [18]: 110 nM
GI50 [20]: 5230 nM
GI50 [36]: 35 nM
Ki [39]: 61 nM
GI50 [40]: 24 nM
Structure (SMILES): CC(C)Oc1ccc(C(=O)N[C@H](CNC(=O)CN(C)C)Cc2ccc(-c3cn4cccc([C@H](C)O)c4n3)cc2)cc1Cl [GSK-923295A]
GI50 [1]: 35 nM
Activity [2]: 2.53
GI50 [3]: 56 nM
Activity [4]: 1.13
GI50 [5]: 28 nM
Activity [6]: 1.21
Activity [9]: 4.11
GI50 [10]: 28 nM
Activity [11]: 2.99
Activity [12]: 3.22
Activity [15]: 194%
Activity [16]: 1.17
GI50 [17]: 33 nM
Activity [19]: 3.87
GI50 [21]: 26 nM
Activity [22]: 2.36
Activity [23]: 2.72
Time [24]: 16.8 days
Activity [25]: 1.18
GI50 [26]: 65 nM
Activity [27]: 2.44
GI50 [28]: 27 nM
Activity [29]: 1.62
Activity [30]: 1.99
Activity [31]: 2.2
Activity [32]: 1.74
GI50 [33]: 33 nM
Activity [34]: 2.68
GI50 [35]: 118 nM
GI50 [37]: 50 nM
Activity [38]: 76%
Activity [41]: 1.56
Activity [42]: 1.73
GI50 [43]: 25 nM
